Paper PMC11325413 (ACS Omega, 2024)

Assays:
A-549 = test: Cytotoxicity assay, lung cancer cell line; type: cell-based; conditions: Homo sapiens, A549, read-out: cytotoxic activity IC50 ± SEM, A-549
How it was run: (§1)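 Cytotoxicity of test compound was measured by MTT assay in a panel of four human cancer cell lines, with IC50 derived from the viability read-out.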

MCF-7 = test: Cytotoxicity assay, breast cancer cell line; type: cell-based; conditions: Homo sapiens, MCF7, read-out: cytotoxic activity IC50 ± SEM, MCF-7
How it was run: as §1

Panc-1 = test: Cytotoxicity assay, pancreatic cancer cell line; type: cell-based; conditions: Homo sapiens, PANC-1, read-out: cytotoxic activity IC50 ± SEM, Panc-1
How it was run: as §1

HT-29 = test: Cytotoxicity assay, colon cancer cell line; type: cell-based; conditions: Homo sapiens, HT-29, read-out: cytotoxic activity IC50 ± SEM, HT-29
How it was run: as §1

[1] = tested on: four human cancer cell lines (A-549, MCF-7, Panc-1, HT-29); test: Cytotoxicity assay, average over the four cancer cell lines; type: cell-based; conditions: read-out: cytotoxic activity average IC50 (GI50)
EGFR = EGFR (Homo sapiens, UniProt P00533); test: EGFR-TK inhibitory assay; type: biochemical
VEGFR-2 = VEGFR-2 (Homo sapiens, UniProt P35968); test: VEGFR-2 inhibitory kinase assay; type: biochemical
MCF-10A cells = test: Cell viability assay; type: cell-based, human; conditions: 50 μM doses
How it was run: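 Normal human mammary gland epithelial MCF-10A cells were incubated with test compound for 4 days, and viability was read by MTT assay.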

p53 = test: Apoptosis marker immunoassay in A-549: p53; type: cell-based, human; conditions: A-549 cells
How it was run: (§2)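 Sandwich immunoassay quantifying pro-apoptotic (p53, BAX, caspase 3, caspase 6) and antiapoptotic (BCL-2, CK-18) proteins in human lung A-549 cells treated with test compound. Levels are expressed as fold change relative to untreated control cells, as mean ± SD of three independent experiments.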

BAX = test: Apoptosis marker immunoassay in A-549: BAX; type: cell-based, human; conditions: A-549 cells
How it was run: as §2

caspase 3 = test: Apoptosis marker immunoassay in A-549: caspase 3; type: cell-based, human; conditions: A-549 cells
How it was run: as §2

caspase 6 = test: Apoptosis marker immunoassay in A-549: caspase 6; type: cell-based, human; conditions: A-549 cells
How it was run: as §2

CK-18 = test: Apoptosis marker immunoassay in A-549: CK-18; type: cell-based, human; conditions: A-549 cells
How it was run: as §2

Sequence of EGFR (P00533 669-1210): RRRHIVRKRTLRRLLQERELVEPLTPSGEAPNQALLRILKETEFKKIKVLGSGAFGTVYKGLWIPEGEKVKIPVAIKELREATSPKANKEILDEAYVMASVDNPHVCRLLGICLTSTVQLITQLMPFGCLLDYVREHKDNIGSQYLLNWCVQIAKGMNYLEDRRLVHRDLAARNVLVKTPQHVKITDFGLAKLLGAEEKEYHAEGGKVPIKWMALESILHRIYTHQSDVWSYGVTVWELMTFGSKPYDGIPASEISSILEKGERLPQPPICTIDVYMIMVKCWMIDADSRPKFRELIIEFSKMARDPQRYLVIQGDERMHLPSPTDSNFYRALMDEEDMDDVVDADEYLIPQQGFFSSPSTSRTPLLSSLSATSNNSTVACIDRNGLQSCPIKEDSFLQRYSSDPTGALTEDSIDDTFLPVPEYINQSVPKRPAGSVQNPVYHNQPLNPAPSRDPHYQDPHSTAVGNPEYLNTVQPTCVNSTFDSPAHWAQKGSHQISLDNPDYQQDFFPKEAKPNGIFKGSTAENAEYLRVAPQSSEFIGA
Sequence of VEGFR-2 (P35968 20-1356): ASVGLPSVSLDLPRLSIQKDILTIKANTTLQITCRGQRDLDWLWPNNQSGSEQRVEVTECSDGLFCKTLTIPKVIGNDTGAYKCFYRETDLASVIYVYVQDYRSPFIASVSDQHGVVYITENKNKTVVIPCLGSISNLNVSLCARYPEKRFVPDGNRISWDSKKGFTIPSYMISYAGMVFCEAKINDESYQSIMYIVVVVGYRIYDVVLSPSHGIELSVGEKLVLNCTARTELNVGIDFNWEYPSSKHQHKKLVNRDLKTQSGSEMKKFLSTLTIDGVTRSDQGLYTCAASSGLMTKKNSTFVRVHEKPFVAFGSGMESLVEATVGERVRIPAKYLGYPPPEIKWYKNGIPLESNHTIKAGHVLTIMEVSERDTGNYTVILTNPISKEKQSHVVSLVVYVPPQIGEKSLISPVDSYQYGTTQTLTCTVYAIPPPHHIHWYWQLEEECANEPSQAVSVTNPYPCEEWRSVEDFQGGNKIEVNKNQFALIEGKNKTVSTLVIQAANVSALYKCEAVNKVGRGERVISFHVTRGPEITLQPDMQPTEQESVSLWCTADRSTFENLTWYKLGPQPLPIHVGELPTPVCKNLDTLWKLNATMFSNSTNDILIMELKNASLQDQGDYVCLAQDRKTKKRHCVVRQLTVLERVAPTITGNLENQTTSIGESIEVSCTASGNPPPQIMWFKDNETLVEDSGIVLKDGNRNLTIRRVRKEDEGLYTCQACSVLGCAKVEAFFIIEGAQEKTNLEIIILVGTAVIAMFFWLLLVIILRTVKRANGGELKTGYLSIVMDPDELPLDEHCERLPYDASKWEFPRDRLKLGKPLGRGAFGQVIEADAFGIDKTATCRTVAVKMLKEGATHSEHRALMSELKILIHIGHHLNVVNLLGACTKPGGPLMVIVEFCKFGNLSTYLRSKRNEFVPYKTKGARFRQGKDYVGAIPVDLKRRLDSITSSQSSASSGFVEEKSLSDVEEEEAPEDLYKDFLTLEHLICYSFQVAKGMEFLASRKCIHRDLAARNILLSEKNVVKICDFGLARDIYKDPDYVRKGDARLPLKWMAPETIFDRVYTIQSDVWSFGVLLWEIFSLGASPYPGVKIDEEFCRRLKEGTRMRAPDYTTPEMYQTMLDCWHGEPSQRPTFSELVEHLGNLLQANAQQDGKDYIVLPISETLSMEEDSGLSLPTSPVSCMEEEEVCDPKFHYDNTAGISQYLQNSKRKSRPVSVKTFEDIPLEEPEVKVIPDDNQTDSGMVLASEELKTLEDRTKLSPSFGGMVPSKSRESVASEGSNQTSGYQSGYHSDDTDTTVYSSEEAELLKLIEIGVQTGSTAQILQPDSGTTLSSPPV

`COc1cc(C2NC(=S)NC(C)=C2C(=O)OC(C)C)ccc1O` (stereo not shown) [Compound 4, Isopropyl 4-(4-Hydroxy-3-methoxyphenyl)-6-methyl-2-thioxo-1,2,3,4-tetrahydropyrimidine-5-carboxylate] was tested, and the IC50 (A-549) was 0.047 ± 0.004 µM, the IC50 (MCF-7) was 0.05 ± 0.005 µM and the IC50 (Panc-1) was 0.048 ± 0.004 µM. For the same molecule, the IC50 (HT-29) was 0.049 ± 0.004 µM and the IC50 [1] was 0.049 µM.

`COc1ccc(C2NC(=S)NC(C)=C2C(=O)OC(C)C)cc1OC` (stereo not shown) [Compound 5, Isopropyl 4-(3,4-Dimethoxyphenyl)-6-methyl-2-thioxo-1,2,3,4-tetrahydropyrimidine-5-carboxylate] was tested, and the IC50 (A-549) was 0.067 ± 0.006 µM, the IC50 (MCF-7) was 0.071 ± 0.006 µM and the IC50 (Panc-1) was 0.068 ± 0.006 µM. It also gave an IC50 (HT-29) of 0.07 ± 0.006 µM and an IC50 [1] of 0.068 µM.

`COc1cc(C2NC(=S)NC(C)=C2C(=O)OC(C)C)cc(OC)c1OC` (stereo not shown) [Compound 6, Isopropyl 6-Methyl-2-thioxo-4-(3,4,5-trimethoxyphenyl)-1,2,3,4-tetrahydropyrimidine-5-carboxylate] was tested, and the IC50 (A-549) was 0.042 ± 0.004 µM, the IC50 (MCF-7) was 0.046 ± 0.004 µM and the IC50 (Panc-1) was 0.044 ± 0.004 µM. For the same molecule, the IC50 (HT-29) was 0.047 ± 0.004 µM, the IC50 [1] was 0.045 µM and the IC50 (EGFR) was 0.098 ± 0.006 µM. It also gave an IC50 (VEGFR-2) of 0.0053 ± 5e-05 µM.

For `CC1=C(C(=O)OC(C)C)C(c2cccc(O)c2)NC(=S)N1` (stereo not shown) [Compound 7, Isopropyl 4-(3-Hydroxyphenyl)-6-methyl-2-thioxo-1,2,3,4-tetrahydropyrimidine-5-carboxylate], the IC50 (A-549) was 0.07 ± 0.007 µM, the IC50 (MCF-7) was 0.074 ± 0.007 µM and the IC50 (Panc-1) was 0.072 ± 0.007 µM. It also gave an IC50 (HT-29) of 0.073 ± 0.007 µM and an IC50 [1] of 0.071 µM.

`CC1=C(C(=O)OC(C)C)C(c2ccc(O)cc2)NC(=S)N1` (stereo not shown) [Compound 8, Isopropyl 4-(4-Hydroxyphenyl)-6-methyl-2-thioxo-1,2,3,4-tetrahydropyrimidine-5-carboxylate] gave an IC50 (A-549) of 0.064 ± 0.006 µM, an IC50 (MCF-7) of 0.068 ± 0.006 µM and an IC50 (Panc-1) of 0.067 ± 0.006 µM. It also gave an IC50 (HT-29) of 0.068 ± 0.006 µM and an IC50 [1] of 0.067 µM.

For `COc1cc(C2NC(=O)NC(C)=C2C(=O)OC(C)C)ccc1O` (stereo not shown) [Compound 9, Isopropyl 4-(4-Hydroxy-3-methoxyphenyl)-6-methyl-2-oxo-1,2,3,4-tetrahydropyrimidine-5-carboxylate], the IC50 (A-549) was 0.074 ± 0.007 µM, the IC50 (MCF-7) was 0.079 ± 0.007 µM and the IC50 (Panc-1) was 0.075 ± 0.007 µM. For the same molecule, the IC50 (HT-29) was 0.077 ± 0.007 µM and the IC50 [1] was 0.076 µM.

`COc1ccc(C2NC(=O)NC(C)=C2C(=O)OC(C)C)cc1OC` (stereo not shown) [Compound 10, Isopropyl 4-(3,4-Dimethoxyphenyl)-6-methyl-2-oxo-1,2,3,4-tetrahydropyrimidine-5-carboxylate] showed an IC50 (A-549) of 0.052 ± 0.005 µM, an IC50 (MCF-7) of 0.055 ± 0.005 µM and an IC50 (Panc-1) of 0.052 ± 0.005 µM. It also gave an IC50 (HT-29) of 0.054 ± 0.005 µM and an IC50 [1] of 0.053 µM.

In the case of `COc1cc(C2NC(=O)NC(C)=C2C(=O)OC(C)C)cc(OC)c1OC` (stereo not shown) [Compound 11, Isopropyl 6-Methyl-2-oxo-4-(3,4,5-trimethoxyphenyl)-1,2,3,4-tetrahydropyrimidine-5-carboxylate], the IC50 (A-549) is reported as 0.056 ± 0.005 µM, the IC50 (MCF-7) is reported as 0.058 ± 0.005 µM and the IC50 (Panc-1) is reported as 0.056 ± 0.005 µM. It also gave an IC50 (HT-29) of 0.059 ± 0.005 µM and an IC50 [1] of 0.057 µM.

`CC1=C(C(=O)OC(C)C)C(c2cccc(O)c2)NC(=O)N1` (stereo not shown) [Compound 12, Isopropyl 4-(3-Hydroxyphenyl)-6-methyl-2-oxo-1,2,3,4-tetrahydropyrimidine-5-carboxylate] was tested, and the “effect on nontumor cells MCF-10A” value (MCF-10A cells) was “no effect”, the IC50 (A-549) was 0.036 ± 0.003 µM and the IC50 (MCF-7) was 0.038 ± 0.003 µM. The IC50 (Panc-1) was 0.036 ± 0.003 µM, the IC50 (HT-29) was 0.038 ± 0.003 µM and the IC50 [1] was 0.037 µM. The IC50 (EGFR) was 0.087 ± 0.005 µM, the IC50 (VEGFR-2) was 0.0042 ± 4e-05 µM and the “p53 elevation compared to control untreated cells” value (p53) was 4.75 fold. For the same molecule, the “BAX elevation compared to control untreated cells” value (BAX) was 13.95 fold, the “caspase 3 elevation compared to control untreated cells” value (caspase 3) was 8.20 fold and the “caspase 6 elevation compared to control untreated cells” value (caspase 6) was 9.65 fold.

Work on `CC1=C(C(=O)OC(C)C)C(c2ccc(O)cc2)NC(=O)N1` (stereo not shown) [Compound 13, Isopropyl 4-(4-Hydroxyphenyl)-6-methyl-2-oxo-1,2,3,4-tetrahydropyrimidine-5-carboxylate] yielded an IC50 (A-549) of 0.062 ± 0.006 µM, an IC50 (MCF-7) of 0.064 ± 0.006 µM and an IC50 (Panc-1) of 0.061 ± 0.006 µM. It also gave an IC50 (HT-29) of 0.064 ± 0.006 µM and an IC50 [1] of 0.062 µM.

`COc1ccc(C2NC(=O)NC(C)=C2C(=O)OC(C)C)cc1O` (stereo not shown) [Compound 14, Isopropyl 4-(3-Hydroxy-4-methoxyphenyl)-6-methyl-2-oxo-1,2,3,4-tetrahydropyrimidine-5-carboxylate] gave an IC50 (A-549) of 0.04 ± 0.004 µM, an IC50 (MCF-7) of 0.044 ± 0.004 µM and an IC50 (Panc-1) of 0.042 ± 0.004 µM. The IC50 (HT-29) was 0.043 ± 0.004 µM, the IC50 [1] was 0.041 µM and the IC50 (EGFR) was 0.092 ± 0.005 µM. The IC50 (VEGFR-2) was 0.0047 ± 4e-05 µM, the “p53 elevation compared to control untreated cells” value (p53) was 3.10 fold and the “BAX elevation compared to control untreated cells” value (BAX) was 11.50 fold. For the same molecule, the “caspase 3 elevation compared to control untreated cells” value (caspase 3) was 7.40 fold, the “caspase 6 elevation compared to control untreated cells” value (caspase 6) was 8.50 fold and the “CK 18 protein expression level compared to control untreated cells” value (CK-18) was 0.40 folds.

In the case of `COc1cc(C2NC(=O)NC(C)=C2C(=O)OC(C)C)ccc1OCc1ccccc1` (stereo not shown) [Compound 15, Isopropyl 4-[4-(Benzyloxy)-3-methoxyphenyl]-6-methyl-2-oxo-1,2,3,4-tetrahydropyrimidine-5-carboxylate], the “effect on nontumor cells MCF-10A” value (MCF-10A cells) is reported as “no effect”, the IC50 (A-549) is reported as 0.033 ± 0.003 µM and the IC50 (MCF-7) is reported as 0.036 ± 0.003 µM. It also gave an IC50 (Panc-1) of 0.034 ± 0.003 µM, an IC50 (HT-29) of 0.036 ± 0.003 µM and an IC50 [1] of 0.035 µM. The IC50 (EGFR) was 0.084 ± 0.005 µM, the IC50 (VEGFR-2) was 0.0035 ± 3e-05 µM and the “p53 elevation compared to control untreated cells” value (p53) was 5.90 fold. For the same molecule, the “BAX elevation compared to control untreated cells” value (BAX) was 14.50 fold, the “caspase 3 elevation compared to control untreated cells” value (caspase 3) was 8.70 fold and the “caspase 6 elevation compared to control untreated cells” value (caspase 6) was 9.80 fold. For the same molecule, the “CK 18 protein expression level compared to control untreated cells” value (CK-18) was 0.60 folds.

Molecule `C#Cc1cccc(Nc2ncnc3cc(OCCOC)c(OCCOC)cc23)c1` [erlotinib, reference compound] has an IC50 (A-549) of 0.03 ± 0.003 µM, an IC50 (MCF-7) of 0.04 ± 0.003 µM and an IC50 (Panc-1) of 0.03 ± 0.003 µM. It also gave an IC50 (HT-29) of 0.03 ± 0.003 µM.
